Drawing on ChEMBL document CHEMBL3272012, “5-(Tetradecyloxy)-2-furancarboxylic acid and related hypolipidemic fatty acid-like alkyloxyarylcarboxylic acids” (J Med Chem, 1977), this text covers Activity and inhibition in vivo for twelve compounds.

Data set [1] relates to Rattus norvegicus. Put plainly: Increase in liver weight in Wistar rat at 419 umol/kg/day administered through diet for 10 days. The format is ADME, organism-based. The following applies: in vivo, po, 240 h. The procedure, abridged: (§1)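 Male Wistar rats (170-190 g initial), groups of six, dosed via diet ad libitum for 4 or 10 days, daily dose from food consumption. Liver wet weight measured, expressed as g/100 g final body weight, compared with untreated controls run simultaneously.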

The test system of data set [2] is Rattus norvegicus. The experiment in a line: Hypolipidemic activity in Wistar rat assessed as reduction in plasma triglyceride level at 419 umol/kg/day administered through diet for 10 days. The format is functional. The following applies: 240 h. The procedure, abridged: (§2)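 Young male Wistar rats (initial weight 170-190 g), groups of six, fed compound mixed into Purina Lab Chow ad libitum for 4 or 10 days; daily dose calculated from food consumption and body weight. Bled by cardiac puncture; plasma cholesterol and triglycerides by automated procedures; percent reduction versus simultaneous untreated controls, Student's t test.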

Data set [3] deals with Rattus norvegicus. The experiment in a line: Hypolipidemic activity in Wistar rat assessed as reduction in plasma cholesterol level at 419 umol/kg/day administered through diet for 10 days. It is filed as functional. The settings on record: 240 h. A digest of the protocol: (§3)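 Young male Wistar rats, 170-190 g initial weight, groups of six, given compound mixed thoroughly into Purina Lab Chow ad libitum for 4 or 10 days as stated. Daily dose calculated from food consumption and body weight. Bled by cardiac puncture at end of treatment; plasma cholesterol measured by automated procedure. Expressed as percent reduction versus simultaneous untreated control group; Student's t test.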

Data set [4] deals with Rattus norvegicus. The experiment in a line: Increase in cholesterol level in Wistar rat liver at 419 umol/kg/day administered through diet for 10 days. The settings on record: in vivo, po, 240 h. It is filed as ADME, organism-based. The procedure, abridged:
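Male Wistar rats (170-190 g), six per group, given compound by admixture to lab chow ad libitum for 4 or 10 days, dose derived from food intake. Liver cholesterol determined by automated procedure, expressed as mg/g wet tissue, compared with an untreated control group by Student's t test.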

In data set [5] the test system is Rattus norvegicus. Put plainly: Increase in liver weight in Wistar rat at 505 umol/kg/day administered through diet for 4 days. The settings on record: in vivo, po, 96 h. It is filed as ADME, organism-based.
Data set [6] has as its system Rattus norvegicus. The experiment in a line: Hypolipidemic activity in Wistar rat assessed as reduction in plasma triglyceride level at 505 umol/kg/day administered through diet for 4 days. The following applies: 96 h. It is filed as functional.
Data set [7] has as its system Rattus norvegicus. The experiment in a line: Hypolipidemic activity in Wistar rat assessed as reduction in plasma cholesterol level at 505 umol/kg/day administered through diet for 4 days. The format is functional. The settings on record: 96 h. A digest of the protocol: as §3
Data set [8] deals with Rattus norvegicus. Put plainly: Hypolipidemic activity in Wistar rat assessed as reduction in plasma triglyceride level at 482 umol/kg/day administered through diet for 4 days. It is filed as functional. The settings on record: 96 h. A digest of the protocol: as §2
In data set [9] the test system is Rattus norvegicus. The experiment in a line: Increase in liver weight in Wistar rat at 482 umol/kg/day administered through diet for 4 days. The following applies: in vivo, po, 96 h. It is filed as ADME, organism-based. The procedure, abridged: as §1
Data set [10] concerns Rattus norvegicus. Put plainly: Hypolipidemic activity in Wistar rat assessed as reduction in plasma cholesterol level at 482 umol/kg/day administered through diet for 4 days. It is filed as functional. The settings on record: 96 h. The procedure, abridged:
as §3

Data set [11] relates to Rattus norvegicus. The experiment in a line: Hypolipidemic activity in Wistar rat assessed as reduction in plasma cholesterol level at 489 umol/kg/day administered through diet for 4 days. It is filed as functional. The following applies: 96 h. The procedure, abridged: as §3
Data set [12] concerns Rattus norvegicus. The experiment in a line: Hypolipidemic activity in Wistar rat assessed as reduction in plasma triglyceride level at 489 umol/kg/day administered through diet for 4 days. The format is functional. The following applies: 96 h.
The subject of data set [13] is Rattus norvegicus. Put plainly: Increase in liver weight in Wistar rat at 491 umol/kg/day administered through diet for 4 days. The format is ADME, organism-based. The settings on record: in vivo, po, 96 h.
The subject of data set [14] is Rattus norvegicus. Put plainly: Hypolipidemic activity in Wistar rat assessed as reduction in plasma cholesterol level at 491 umol/kg/day administered through diet for 4 days. It is filed as functional. The settings on record: 96 h. The procedure, abridged: as §3
Data set [15] deals with Rattus norvegicus. Put plainly: Hypolipidemic activity in Wistar rat assessed as reduction in plasma triglyceride level at 491 umol/kg/day administered through diet for 4 days. The format is functional. The following applies: 96 h.
In data set [16] the test system is Rattus norvegicus. The experiment in a line: Hypolipidemic activity in Wistar rat assessed as reduction in plasma cholesterol level at 456 umol/kg/day administered through diet for 10 days. The format is functional. The following applies: 240 h. A digest of the protocol: as §3
Data set [17] has as its system Rattus norvegicus. Put plainly: Hypolipidemic activity in Wistar rat assessed as reduction in plasma triglyceride level at 456 umol/kg/day administered through diet for 10 days. It is filed as functional. The settings on record: 240 h.
The subject of data set [18] is Rattus norvegicus. The experiment in a line: Hypolipidemic activity in Wistar rat assessed as reduction in plasma triglyceride level at 418 umol/kg/day administered through diet for 4 days. The format is functional. The following applies: 96 h. A digest of the protocol:
as §2

The subject of data set [19] is Rattus norvegicus. Put plainly: Hypolipidemic activity in Wistar rat assessed as reduction in plasma cholesterol level at 418 umol/kg/day administered through diet for 4 days. The format is functional. The following applies: 96 h. The procedure, abridged:
as §3

Data set [20] deals with Rattus norvegicus. The experiment in a line: Increase in liver weight in Wistar rat at 418 umol/kg/day administered through diet for 4 days. It is filed as ADME, organism-based. The settings on record: in vivo, po, 96 h. The procedure, abridged:
as §1

For data set [21], the system named is Rattus norvegicus. Put plainly: Hypolipidemic activity in Wistar rat assessed as reduction in plasma cholesterol level at 411 umol/kg/day administered through diet for 10 days. The following applies: 240 h. It is filed as functional. The procedure, abridged: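 Young male Wistar rats, 170-190 g at start, in groups of six, given compound mixed into Purina Lab Chow ad libitum for 4 or 10 days as stated. Daily dose was calculated from food consumption and body weight. Plasma was taken by cardiac puncture at the end and cholesterol measured by automated procedure. Results are % reduction versus a concurrent untreated control group, with Student's t test.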

Data set [22] deals with Rattus norvegicus. Put plainly: Hypolipidemic activity in Wistar rat assessed as reduction in plasma triglyceride level at 411 umol/kg/day administered through diet for 10 days. It is filed as functional. The settings on record: 240 h.
The subject of data set [23] is Rattus norvegicus. The experiment in a line: Increase in liver weight in Wistar rat at 439 umol/kg/day administered through diet for 4 days. It is filed as ADME, organism-based. The settings on record: in vivo, po, 96 h. A digest of the protocol:
as §1

Data set [24] has as its system Rattus norvegicus. The experiment in a line: Hypolipidemic activity in Wistar rat assessed as reduction in plasma triglyceride level at 439 umol/kg/day administered through diet for 4 days. The format is functional. The settings on record: 96 h. The procedure, abridged: as §2
Data set [25] relates to Rattus norvegicus. Put plainly: Hypolipidemic activity in Wistar rat assessed as reduction in plasma cholesterol level at 439 umol/kg/day administered through diet for 4 days. It is filed as functional. The settings on record: 96 h. The procedure, abridged:
as §3

The subject of data set [26] is Rattus norvegicus. Put plainly: Hypolipidemic activity in Wistar rat assessed as reduction in plasma cholesterol level at 449 umol/kg/day administered through diet for 4 days. The format is functional. The following applies: 96 h. The procedure, abridged:
as §3

For data set [27], the system named is Rattus norvegicus. Put plainly: Increase in liver weight in Wistar rat at 449 umol/kg/day administered through diet for 4 days. It is filed as ADME, organism-based. The settings on record: in vivo, po, 96 h.
The test system of data set [28] is Rattus norvegicus. The experiment in a line: Hypolipidemic activity in Wistar rat assessed as reduction in plasma triglyceride level at 449 umol/kg/day administered through diet for 4 days. The format is functional. The following applies: 96 h.
Data set [29] concerns Rattus norvegicus. Put plainly: Hypolipidemic activity in Wistar rat assessed as reduction in plasma cholesterol level at 499 umol/kg/day administered through diet for 4 days. The format is functional. The following applies: 96 h. A digest of the protocol:
as §3

Data set [30] relates to Rattus norvegicus. The experiment in a line: Increase in liver weight in Wistar rat at 499 umol/kg/day administered through diet for 4 days. The following applies: in vivo, po, 96 h. It is filed as ADME, organism-based. The procedure, abridged: as §1
Data set [31] relates to Rattus norvegicus. Put plainly: Hypolipidemic activity in Wistar rat assessed as reduction in plasma triglyceride level at 499 umol/kg/day administered through diet for 4 days. The format is functional. The settings on record: 96 h. A digest of the protocol: as §2

Structures are written as SMILES.

Regarding `CCCCCCCCCCCCCCCCOc1ccc(C(=O)O)cc1`, the Activity turned out to be 5% in [1] and 17% in [4]. Besides, the inhibition in vivo (as a rule, the relative decrease from the control value, in per cent) at 419 µmol/kg in data set [2] amounted to 55%; in [3], 15%.

For `CCCCCCCCCCCCOc1cccc(C(=O)OC)c1`, the Activity in data set [5] was found to be 4%. For the same compound, the values for the inhibition in vivo at 505 µmol/kg in data set [6] and in [7] were 55% and 7%, respectively.

As for `CCCCCCCCCCCCCCOc1ccc(C(N)=O)o1`, the inhibition in vivo at 482 µmol/kg in data set [8] was determined as 14%; in data set [10] it was 0%. In data set [9], this compound displayed an Activity of 7%.

As for `CCCCCCCCCCCC(=O)Nc1ccc(C(=O)OCC)cc1`, the inhibition in vivo at 489 µmol/kg in [11] and in [12] was 0% each time.

Regarding `CCCCCCCCCCCCCCOc1ccccc1C(=O)OC`, in data set [13], the Activity worked out at 0%. Also, the inhibition in vivo at 491 µmol/kg in data set [14] and in data set [15] was 0% in each case.

`CCCCCCCCCCCCCCCCOc1ccccc1C(=O)CC(=O)OC`: the inhibition in vivo at 456 µmol/kg in [16] is 10%; in data set [17], 23%.

Turning to `CCCCCCCCCCCCCCOc1ccc(C(=O)OCC)cc1Cl`, the inhibition in vivo at 418 µmol/kg in data set [18] and in [19] was 0% in each case. The same compound returned an Activity in [20] of 0%.

Turning to `CCCCCCCCCCCCCCOc1ccc(C#N)cc1`, the results for the inhibition in vivo at 482 µmol/kg in data set [8] and in data set [10] were 6% and 10%, respectively. In data set [9], this compound displayed an Activity of 4%.

`CCCCCCCCCCc1ccc(C(=O)CC(=O)OC)cc1`: the inhibition in vivo at 411 µmol/kg is 30% in [21] and 69% in data set [22].

As to `CCCCCCCCCCCCCCOc1ccc(C(=O)OCC)c(O)c1`, in data set [23], the Activity is reported as 1%. Further, the inhibition in vivo at 439 µmol/kg in data set [24] and in [25] was 0% each time.

Regarding `CCCCCCCCCCCCCCOc1ccc(C(=O)N(CC)CC)cc1`, the inhibition in vivo at 449 µmol/kg in data set [26] and in data set [28] was 0% in each case. The Activity in data set [27] came out at 5%.

Consider `CCCCCCCCCCCCCCOc1ccc(C(C)=O)o1`, for which the inhibition in vivo at 499 µmol/kg in data set [29] was found to be 0%; in data set [31], 21%. The Activity in data set [30] is recorded as 0%.
